Laboratory results from ChEMBL document CHEMBL1153277 (Bioorg Med Chem Lett, 2009).

What was measured:
[1] = Octanol-water partition coefficient, log P of the compound; format: physicochemical
[2] = target: Neuronal acetylcholine receptor subunit alpha-7 (Homo sapiens, UniProt P36544); experiment: Agonist activity at human recombinant alpha7 nAChR expressed in rat GH3 cells by calcium influx assay; format: functional, cell-based
In short: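 GH3 cells recombinantly expressing human α7 nAChR; agonist activity. Each compound run in duplicate. EC50 taken from individual 8-point concentration-response curves and expressed as pEC50, with Emax given in %.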

[3] = target: Acetylcholine receptor; alpha1/beta1/delta/gamma (Homo sapiens, UniProt P02708+P07510+P11230+Q07001); experiment: Antagonist activity at human alpha-1-beta-1-gamma-delta nAChR expressed in human TE671 cells by calcium influx assay; format: functional, cell-based, TE-671
Sequence of Acetylcholine receptor; alpha1/beta1/delta/gamma (P02708 whole entry): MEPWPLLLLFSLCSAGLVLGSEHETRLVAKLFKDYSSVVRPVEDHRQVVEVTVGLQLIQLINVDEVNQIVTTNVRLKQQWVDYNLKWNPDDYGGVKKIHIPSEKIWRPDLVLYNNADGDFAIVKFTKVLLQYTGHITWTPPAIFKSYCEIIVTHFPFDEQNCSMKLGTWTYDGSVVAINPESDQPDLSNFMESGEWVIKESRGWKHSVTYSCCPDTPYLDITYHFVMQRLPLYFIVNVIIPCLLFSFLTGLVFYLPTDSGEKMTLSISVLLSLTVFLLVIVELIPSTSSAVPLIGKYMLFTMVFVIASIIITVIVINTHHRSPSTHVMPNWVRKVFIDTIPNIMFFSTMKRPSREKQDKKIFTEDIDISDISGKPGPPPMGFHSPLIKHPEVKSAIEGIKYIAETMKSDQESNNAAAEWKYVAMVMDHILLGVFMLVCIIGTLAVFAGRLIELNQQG
Sequence of Acetylcholine receptor; alpha1/beta1/delta/gamma (P07510 whole entry): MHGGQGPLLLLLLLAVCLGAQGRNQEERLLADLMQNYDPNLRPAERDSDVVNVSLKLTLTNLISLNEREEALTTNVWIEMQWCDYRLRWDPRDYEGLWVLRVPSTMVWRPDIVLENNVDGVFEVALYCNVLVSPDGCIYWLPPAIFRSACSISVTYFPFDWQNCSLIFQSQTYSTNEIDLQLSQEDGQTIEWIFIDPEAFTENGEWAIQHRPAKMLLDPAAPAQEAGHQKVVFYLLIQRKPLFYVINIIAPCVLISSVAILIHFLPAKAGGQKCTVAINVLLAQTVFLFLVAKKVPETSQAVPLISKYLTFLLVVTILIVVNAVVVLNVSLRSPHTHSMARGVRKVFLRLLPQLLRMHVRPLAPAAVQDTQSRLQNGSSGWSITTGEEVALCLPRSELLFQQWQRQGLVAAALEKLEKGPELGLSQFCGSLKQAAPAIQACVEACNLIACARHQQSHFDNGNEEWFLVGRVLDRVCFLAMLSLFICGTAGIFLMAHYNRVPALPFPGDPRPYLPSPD
Sequence of Acetylcholine receptor; alpha1/beta1/delta/gamma (P11230 whole entry): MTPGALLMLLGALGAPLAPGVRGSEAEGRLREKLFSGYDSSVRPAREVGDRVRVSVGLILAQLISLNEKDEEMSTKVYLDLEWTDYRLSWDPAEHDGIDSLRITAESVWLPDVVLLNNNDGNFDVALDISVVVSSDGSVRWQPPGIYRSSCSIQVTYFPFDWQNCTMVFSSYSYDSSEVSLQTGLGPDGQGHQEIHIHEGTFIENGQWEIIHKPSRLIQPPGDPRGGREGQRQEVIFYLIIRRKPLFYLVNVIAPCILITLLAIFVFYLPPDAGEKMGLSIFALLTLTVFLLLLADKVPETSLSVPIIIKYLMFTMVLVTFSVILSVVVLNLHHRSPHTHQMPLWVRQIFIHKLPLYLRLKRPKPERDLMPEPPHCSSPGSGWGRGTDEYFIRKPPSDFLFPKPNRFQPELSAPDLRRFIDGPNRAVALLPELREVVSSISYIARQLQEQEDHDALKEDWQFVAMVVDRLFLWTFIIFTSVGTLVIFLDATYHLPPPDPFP
Sequence of Acetylcholine receptor; alpha1/beta1/delta/gamma (Q07001 whole entry): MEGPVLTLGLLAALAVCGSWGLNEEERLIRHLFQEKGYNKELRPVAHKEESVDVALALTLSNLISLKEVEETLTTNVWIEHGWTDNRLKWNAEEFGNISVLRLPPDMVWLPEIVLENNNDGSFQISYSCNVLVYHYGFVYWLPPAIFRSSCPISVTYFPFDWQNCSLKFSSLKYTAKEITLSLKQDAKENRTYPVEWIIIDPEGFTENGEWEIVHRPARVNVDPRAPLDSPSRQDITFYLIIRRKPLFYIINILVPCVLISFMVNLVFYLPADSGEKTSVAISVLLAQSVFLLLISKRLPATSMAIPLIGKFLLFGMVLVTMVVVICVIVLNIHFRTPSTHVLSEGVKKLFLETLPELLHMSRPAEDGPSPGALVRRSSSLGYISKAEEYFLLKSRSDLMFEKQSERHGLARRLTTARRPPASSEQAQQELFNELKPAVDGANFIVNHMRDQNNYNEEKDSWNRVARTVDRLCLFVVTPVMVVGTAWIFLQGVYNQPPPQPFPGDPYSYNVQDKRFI

[4] = Inhibition of sodium channel at 30 uM by patch-clamp technique
[5] = Protein binding in rat plasma assessed as fraction unbound; format: ADME, cell-free
In short: (§1)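 Binding to human and rat plasma protein, reported as the free (unbound) fraction in %.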

[6] = Protein binding in human plasma assessed as fraction unbound; format: ADME, cell-free; in short: as §1
Homo sapiens [7] = species: Homo sapiens; experiment: Selectivity for human alpha3beta4 nAChR over human alpha7 nAChR
Brain [8] = experiment: Drug level in DBA/2 mouse brain at 30 umol/kg, po after 4 hrs; format: ADME, organism-based; settings: in vivo
In short: (§2)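 Mice (n = 6) dosed 30 µmol/kg po. Brain and plasma levels measured at 1 h and 4 h after dosing, reported as pmol/g.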

[9] = Metabolic stability in mouse liver microsomes assessed as hepatic extraction ratio; format: ADME, Microsome; settings: read-out: Activity
In short: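 Compound incubated with mouse or human liver microsomes. In vitro hepatic extraction ratio reported as % compound depleted at the end of the experiment; half-life also given.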

[10] = target: Neuronal acetylcholine receptor; alpha3/beta4 (Homo sapiens, UniProt P30926+P32297); experiment: Antagonist activity at human alpha3beta4 nAChR expressed in HEK293 cells by calcium influx assay; format: functional, cell-based
Sequence of Neuronal acetylcholine receptor; alpha3/beta4 (P30926 whole entry): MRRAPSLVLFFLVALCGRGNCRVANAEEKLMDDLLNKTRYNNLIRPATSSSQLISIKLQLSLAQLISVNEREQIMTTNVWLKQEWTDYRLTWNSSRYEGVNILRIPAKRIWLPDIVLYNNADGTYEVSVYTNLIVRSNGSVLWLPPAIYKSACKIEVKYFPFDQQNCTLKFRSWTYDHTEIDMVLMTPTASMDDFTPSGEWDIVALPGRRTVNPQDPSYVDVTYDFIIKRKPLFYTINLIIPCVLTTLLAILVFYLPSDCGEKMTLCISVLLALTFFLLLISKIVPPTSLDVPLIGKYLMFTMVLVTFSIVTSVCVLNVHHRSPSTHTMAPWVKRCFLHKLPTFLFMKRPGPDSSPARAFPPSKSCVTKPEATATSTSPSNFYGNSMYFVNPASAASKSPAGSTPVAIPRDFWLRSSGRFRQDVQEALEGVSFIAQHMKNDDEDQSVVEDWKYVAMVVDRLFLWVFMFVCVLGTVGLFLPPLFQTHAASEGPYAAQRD
Sequence of Neuronal acetylcholine receptor; alpha3/beta4 (P32297 whole entry): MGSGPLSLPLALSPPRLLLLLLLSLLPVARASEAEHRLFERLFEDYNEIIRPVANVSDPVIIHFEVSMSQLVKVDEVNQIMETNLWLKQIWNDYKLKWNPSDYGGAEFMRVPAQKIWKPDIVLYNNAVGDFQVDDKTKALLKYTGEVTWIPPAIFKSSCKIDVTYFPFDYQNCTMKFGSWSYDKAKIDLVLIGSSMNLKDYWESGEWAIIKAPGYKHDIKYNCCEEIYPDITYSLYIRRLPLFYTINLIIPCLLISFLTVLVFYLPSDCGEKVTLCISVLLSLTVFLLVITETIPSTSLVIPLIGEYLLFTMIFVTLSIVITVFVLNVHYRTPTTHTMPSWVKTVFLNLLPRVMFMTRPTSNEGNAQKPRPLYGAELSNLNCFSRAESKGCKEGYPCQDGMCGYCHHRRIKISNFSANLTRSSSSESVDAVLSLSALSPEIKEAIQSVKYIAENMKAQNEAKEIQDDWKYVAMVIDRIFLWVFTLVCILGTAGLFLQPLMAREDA

[11] = target: T1, 5-hydroxytryptamine receptor 3A (Homo sapiens, UniProt P46098); experiment: Antagonist activity at human 5HT3 receptor by calcium influx assay; format: functional
T1 sequence (P46098 whole entry): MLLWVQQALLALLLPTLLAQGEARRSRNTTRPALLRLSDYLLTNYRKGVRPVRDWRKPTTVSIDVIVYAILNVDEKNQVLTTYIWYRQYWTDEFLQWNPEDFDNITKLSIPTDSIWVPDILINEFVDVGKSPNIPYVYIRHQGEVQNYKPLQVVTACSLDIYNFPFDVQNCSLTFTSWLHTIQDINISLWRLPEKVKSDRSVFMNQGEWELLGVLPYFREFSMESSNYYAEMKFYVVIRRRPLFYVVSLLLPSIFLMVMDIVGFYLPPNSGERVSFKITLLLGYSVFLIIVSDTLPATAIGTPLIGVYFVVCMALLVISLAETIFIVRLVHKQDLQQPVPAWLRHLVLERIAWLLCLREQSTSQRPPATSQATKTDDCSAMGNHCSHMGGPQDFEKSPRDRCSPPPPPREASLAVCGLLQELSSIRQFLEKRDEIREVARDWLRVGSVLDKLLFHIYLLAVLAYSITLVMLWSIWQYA

Homo sapiens [12] = species: Homo sapiens; experiment: Selectivity for human 5HT3 receptor over human alpha7 nAChR
[13] = target: Neuronal acetylcholine receptor; alpha4/beta2 (Homo sapiens, UniProt P17787+P43681); experiment: Antagonist activity at human alpha4beta2 nAChR expressed in HEK293 cells by calcium influx assay; format: functional, cell-based
Sequence of Neuronal acetylcholine receptor; alpha4/beta2 (P17787 whole entry): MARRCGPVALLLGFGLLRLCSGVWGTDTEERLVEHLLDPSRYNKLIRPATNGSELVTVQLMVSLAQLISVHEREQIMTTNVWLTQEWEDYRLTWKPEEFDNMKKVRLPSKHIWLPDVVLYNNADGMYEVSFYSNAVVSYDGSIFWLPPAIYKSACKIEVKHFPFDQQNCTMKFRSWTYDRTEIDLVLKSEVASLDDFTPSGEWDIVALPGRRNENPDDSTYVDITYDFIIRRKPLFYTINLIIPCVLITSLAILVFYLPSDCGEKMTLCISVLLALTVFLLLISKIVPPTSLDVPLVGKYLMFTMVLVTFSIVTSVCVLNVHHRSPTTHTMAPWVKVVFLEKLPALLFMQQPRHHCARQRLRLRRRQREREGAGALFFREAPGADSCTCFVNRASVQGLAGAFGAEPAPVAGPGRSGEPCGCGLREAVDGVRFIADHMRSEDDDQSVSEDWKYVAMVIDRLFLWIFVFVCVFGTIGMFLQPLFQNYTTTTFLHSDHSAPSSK
Sequence of Neuronal acetylcholine receptor; alpha4/beta2 (P43681 whole entry): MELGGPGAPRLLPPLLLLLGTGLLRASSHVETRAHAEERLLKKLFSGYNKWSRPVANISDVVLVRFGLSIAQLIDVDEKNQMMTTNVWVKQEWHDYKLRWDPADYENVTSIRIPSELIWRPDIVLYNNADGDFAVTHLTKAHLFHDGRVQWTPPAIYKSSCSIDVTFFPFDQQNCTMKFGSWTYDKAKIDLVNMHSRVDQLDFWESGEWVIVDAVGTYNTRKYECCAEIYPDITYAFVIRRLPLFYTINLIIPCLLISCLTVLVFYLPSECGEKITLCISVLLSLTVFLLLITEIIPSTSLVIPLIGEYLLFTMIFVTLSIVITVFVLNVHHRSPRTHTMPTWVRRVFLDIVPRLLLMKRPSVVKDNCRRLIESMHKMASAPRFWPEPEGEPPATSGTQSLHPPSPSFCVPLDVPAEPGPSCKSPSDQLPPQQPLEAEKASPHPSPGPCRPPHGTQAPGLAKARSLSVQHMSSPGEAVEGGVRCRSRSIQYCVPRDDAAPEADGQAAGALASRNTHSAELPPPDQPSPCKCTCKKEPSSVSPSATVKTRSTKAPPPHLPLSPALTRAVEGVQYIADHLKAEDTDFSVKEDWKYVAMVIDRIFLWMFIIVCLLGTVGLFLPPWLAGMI

Homo sapiens [14] = species: Homo sapiens; experiment: Selectivity for human alpha-1-beta-1-gamma-delta nAChR over human alpha7 nAChR
Brain [15] = experiment: Drug level in DBA/2 mouse brain at 30 umol/kg, po after 1 hr; format: ADME, organism-based; settings: in vivo; in short: as §2
Mus musculus [16] = experiment: Plasma concentration in DBA/2 mouse at 30 umol/kg, po after 4 hrs; format: ADME, organism-based; settings: in vivo; in short: as §2
[17] = target: Voltage-gated inwardly rectifying potassium channel KCNH2 (Homo sapiens, UniProt Q12809); experiment: Inhibition of human ERG by patch-clamp technique
Heart = experiment: Toxicity in langendorff isolated rabbit heart assessed as effect on QT interval prolongation up to 10 uM by whole heart assay; format: tissue-based, Oryctolagus cuniculus
In short: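 Langendorff isolated rabbit heart, ex vivo whole-heart preparation. QT interval monitored at concentrations up to 10 µM.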

Homo sapiens [18] = species: Homo sapiens; experiment: Selectivity for human alpha4beta2 nAChR over human alpha7 nAChR
Mus musculus [19] = experiment: Plasma concentration in DBA/2 mouse at 30 umol/kg, po after 1 hr; format: ADME, organism-based; settings: in vivo; in short: as §2
[20] = target: T2, Muscarinic acetylcholine receptor M5 (Homo sapiens, UniProt P08912); experiment: Inhibition of human recombinant muscarinic M5 receptor
T2 sequence (P08912 whole entry): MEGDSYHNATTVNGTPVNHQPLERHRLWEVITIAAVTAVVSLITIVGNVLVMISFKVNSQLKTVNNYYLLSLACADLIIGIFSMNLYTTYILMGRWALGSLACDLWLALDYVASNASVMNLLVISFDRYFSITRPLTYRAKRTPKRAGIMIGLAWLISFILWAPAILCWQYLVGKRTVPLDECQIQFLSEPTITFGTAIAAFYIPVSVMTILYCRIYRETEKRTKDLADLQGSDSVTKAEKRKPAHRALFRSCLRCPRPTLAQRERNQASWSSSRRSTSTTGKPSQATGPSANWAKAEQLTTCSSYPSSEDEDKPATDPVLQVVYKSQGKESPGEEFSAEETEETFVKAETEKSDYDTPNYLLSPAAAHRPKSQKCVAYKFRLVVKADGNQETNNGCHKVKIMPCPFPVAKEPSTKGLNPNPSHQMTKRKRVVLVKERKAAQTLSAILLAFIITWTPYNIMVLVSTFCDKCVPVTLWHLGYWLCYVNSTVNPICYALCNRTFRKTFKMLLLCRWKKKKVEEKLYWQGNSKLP

[21] = target: Muscarinic acetylcholine receptor M3 (Homo sapiens, UniProt P20309); experiment: Inhibition of human recombinant muscarinic M3 receptor
[22] = target: T3, Muscarinic acetylcholine receptor M4 (Homo sapiens, UniProt P08173); experiment: Inhibition of human recombinant muscarinic M4 receptor
T3 sequence (P08173 whole entry): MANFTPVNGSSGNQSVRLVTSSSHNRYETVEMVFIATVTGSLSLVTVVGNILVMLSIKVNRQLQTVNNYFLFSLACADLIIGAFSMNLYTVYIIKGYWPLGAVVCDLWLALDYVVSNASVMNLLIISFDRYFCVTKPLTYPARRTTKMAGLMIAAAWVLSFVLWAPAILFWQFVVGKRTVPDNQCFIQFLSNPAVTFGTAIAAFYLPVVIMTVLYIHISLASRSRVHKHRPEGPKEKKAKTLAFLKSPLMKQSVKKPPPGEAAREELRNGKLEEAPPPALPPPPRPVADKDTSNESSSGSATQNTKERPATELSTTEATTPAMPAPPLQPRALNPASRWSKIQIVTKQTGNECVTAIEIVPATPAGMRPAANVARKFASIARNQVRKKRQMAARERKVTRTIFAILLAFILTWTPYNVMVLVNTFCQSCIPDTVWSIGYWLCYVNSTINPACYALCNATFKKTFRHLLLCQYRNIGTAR

[23] = target: T4, Muscarinic acetylcholine receptor M1 (Homo sapiens, UniProt P11229); experiment: Inhibition of human recombinant muscarinic M1 receptor
T4 sequence (P11229 whole entry): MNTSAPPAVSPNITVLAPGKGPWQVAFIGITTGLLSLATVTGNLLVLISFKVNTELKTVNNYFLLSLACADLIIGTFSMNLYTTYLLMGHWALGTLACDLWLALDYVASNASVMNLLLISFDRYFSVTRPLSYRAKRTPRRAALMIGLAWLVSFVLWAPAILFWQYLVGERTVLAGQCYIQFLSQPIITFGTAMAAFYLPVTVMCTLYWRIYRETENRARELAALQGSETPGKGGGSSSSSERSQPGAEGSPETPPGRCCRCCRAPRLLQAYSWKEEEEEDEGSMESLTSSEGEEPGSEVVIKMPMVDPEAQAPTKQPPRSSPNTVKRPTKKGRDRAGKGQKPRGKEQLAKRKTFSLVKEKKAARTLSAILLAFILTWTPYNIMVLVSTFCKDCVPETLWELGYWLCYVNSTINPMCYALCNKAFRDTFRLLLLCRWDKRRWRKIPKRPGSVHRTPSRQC

[24] = target: T5, Muscarinic acetylcholine receptor M2 (Homo sapiens, UniProt P08172); experiment: Inhibition of human recombinant muscarinic M2 receptor
T5 sequence (P08172 whole entry): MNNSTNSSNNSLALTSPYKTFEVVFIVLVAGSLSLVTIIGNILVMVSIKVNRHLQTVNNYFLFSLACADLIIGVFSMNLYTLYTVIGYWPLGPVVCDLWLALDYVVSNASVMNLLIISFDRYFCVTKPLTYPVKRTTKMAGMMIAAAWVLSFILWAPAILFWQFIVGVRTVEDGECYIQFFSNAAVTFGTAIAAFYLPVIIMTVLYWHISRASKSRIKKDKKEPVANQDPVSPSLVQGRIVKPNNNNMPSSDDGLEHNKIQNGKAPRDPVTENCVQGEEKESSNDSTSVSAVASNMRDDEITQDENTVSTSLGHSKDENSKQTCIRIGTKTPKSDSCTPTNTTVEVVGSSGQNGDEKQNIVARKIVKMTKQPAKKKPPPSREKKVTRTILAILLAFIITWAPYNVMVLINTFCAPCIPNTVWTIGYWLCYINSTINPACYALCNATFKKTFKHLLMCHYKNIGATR

Sequence of Neuronal acetylcholine receptor subunit alpha-7 (P36544 whole entry): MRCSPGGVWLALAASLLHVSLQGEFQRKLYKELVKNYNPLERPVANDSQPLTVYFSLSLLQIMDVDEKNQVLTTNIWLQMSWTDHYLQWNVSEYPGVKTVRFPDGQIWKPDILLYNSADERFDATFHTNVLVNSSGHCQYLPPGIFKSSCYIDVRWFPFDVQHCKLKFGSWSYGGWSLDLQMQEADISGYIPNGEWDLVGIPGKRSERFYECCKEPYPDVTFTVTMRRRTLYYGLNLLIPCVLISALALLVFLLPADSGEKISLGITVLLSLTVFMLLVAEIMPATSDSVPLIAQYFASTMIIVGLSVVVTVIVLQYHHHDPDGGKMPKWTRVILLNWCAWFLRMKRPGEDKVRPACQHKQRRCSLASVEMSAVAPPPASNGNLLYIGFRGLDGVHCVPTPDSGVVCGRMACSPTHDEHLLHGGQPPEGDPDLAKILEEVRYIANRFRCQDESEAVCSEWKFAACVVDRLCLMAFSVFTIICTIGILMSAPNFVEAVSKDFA

`CN1C(=O)[C@@H](CN2CCCCC2)C[C@H]1C#Cc1ccccc1` (relative stereo) gave a logP [1] of 3.7, an EC50 [2] of 0.01 µM and an Emax [2] of 104%. The IC50 [3] was 12.6 µM, the inhibition [4] was 33% and the fraction unbound [5] was 0.31. It also gave a fraction unbound [6] of 0.17, a Ratio (Homo sapiens [7]) of 126 and a Drug uptake (Brain [8]) of 64 pmol/g. For the same molecule, the hepatic extraction ratio [9] was 0.9, the IC50 [10] was 1.26 µM and the IC50 [11] was 251 µM. For the same molecule, the Ratio (Homo sapiens [12]) was 26400, the IC50 [13] was 7.94 µM and the Ratio (Homo sapiens [14]) was 1300. For the same molecule, the Drug uptake (Brain [15]) was 239 pmol/g, the Cp (Mus musculus [16]) was 4 pmol/g and the IC50 [17] was 6.85 µM. For the same molecule, the Activity (Heart) was “Non-toxic”, the Ratio (Homo sapiens [18]) was 820 and the Cp (Mus musculus [19]) was 18 pmol/g.
Work on `C[C@H](OC(=O)N[C@@H]1CN2CCC1CC2)c1ccccc1F` yielded an IC50 [20] of over 10 µM, an IC50 [21] of over 10 µM and an IC50 [22] of over 10 µM. For the same molecule, the IC50 [3] was 126 µM, the IC50 [23] was over 10 µM and the Ratio (Homo sapiens [7]) was 200. The IC50 [10] was 20 µM, the IC50 [11] was 20 µM and the Ratio (Homo sapiens [12]) was 200. It also gave an IC50 [13] of 25.1 µM, a Ratio (Homo sapiens [14]) of 1260 and an IC50 [24] of over 10 µM. For the same molecule, the Ratio (Homo sapiens [18]) was 251.
